ChEMBL document CHEMBL1629542, “Epigallocatechin gallate inactivates clinical isolates of herpes simplex virus” (Antimicrob Agents Chemother, 2008)
The source made the active and inactive calls. The calls are words filed in the database; no cut-off is given here.

Columns and labels:
Human alphaherpesvirus 1 [1] = assay: Antiviral activity against Human herpesvirus 1 isolate P25 infected in African green monkey vero cells assessed as log reduction in viral titer at 50 uM; assay type: functional
Method in brief: (§1)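 Laboratory HSV-1 F1 or patient-swab HSV-1 isolates were prepared as clarified Vero supernatants. They were incubated 1 h with a range of EGCG concentrations in RPMI 1640/1% FCS at pH 7.4. Titres were determined on Vero cells by 5-day CPE endpoint (Reed-Muench). IC99 was read graphically as 99% titre drop from untreated; mean ± SD, three experiments.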

Human alphaherpesvirus 2 [2] = assay: Antiviral activity against Human herpesvirus 2 isolate P12 infected in African green monkey CV1 cells assessed as log reduction in viral titer at 12.5 uM; assay type: functional, CV-1
Method in brief: (§2)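 HSV-2 patient-swab isolates were grown as clarified CV-1 supernatants and incubated 1 h with a range of EGCG concentrations (RPMI 1640/1% FCS, pH 7.4). They were titrated on CV-1 cells from 10-fold dilutions by 5-day CPE at 37°C, with Reed-Muench TCID50. IC99 was derived graphically as 99% reduction from zero-drug titre; mean ± SD, three experiments.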

Human alphaherpesvirus 1 [3] = assay: Antiviral activity against Human herpesvirus 1 isolate P56 infected in African green monkey vero cells assessed as log reduction in viral titer at 50 uM; assay type: functional; method in brief: as §1
Human alphaherpesvirus 2 [4] = assay: Antiviral activity against Human herpesvirus 2 isolate P11 infected in African green monkey CV1 cells assessed as log reduction in viral titer at 100 uM within 10 mins; assay type: functional, CV-1
Method in brief: (§3)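 HSV-2 clinical isolates from clarified CV-1 supernatants were held with 100 μM EGCG for timed intervals, from 10 min onward. Surviving virus was titrated on CV-1 cells by 10-fold dilution and 5-day CPE scoring, with TCID50 by Reed-Muench. Values are mean ± SD, three experiments.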

Human alphaherpesvirus 1 [5] = assay: Antiviral activity against Human herpesvirus 1 isolate P42 infected in African green monkey vero cells assessed as log reduction in viral titer at 100 uM after 40 to 60 mins; assay type: functional
Method in brief: (§4)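 In the time course, HSV-1 clinical isolates (clarified Vero supernatants) were exposed to 100 μM EGCG for varying times up to 60 min. Residual infectivity was then titrated on Vero cells by 5-day CPE endpoint with Reed-Muench calculation. Mean ± SD of three separate experiments.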

Human alphaherpesvirus 1 [6] = assay: Antiviral activity against Human herpesvirus 1 isolate P56 infected in African green monkey vero cells assessed as log reduction in viral titer at 100 uM within 20 mins; assay type: functional; method in brief: as §4
Human alphaherpesvirus 1 [7] = assay: Antiviral activity against Human herpesvirus 1 isolate P38 infected in African green monkey vero cells assessed as log reduction in viral titer at 50 uM; assay type: functional; method in brief: as §1
Human alphaherpesvirus 1 [8] = assay: Antiviral activity against Human herpesvirus 1 isolate P32 infected in African green monkey vero cells assessed as log reduction in viral titer at 100 uM within 20 mins; assay type: functional; method in brief: as §4
Human alphaherpesvirus 2 [9] = assay: Antiviral activity against Human herpesvirus 2 isolate P11 infected in African green monkey CV1 cells assessed as log reduction viral titer at 50 uM; assay type: functional, CV-1; method in brief: as §2
Human alphaherpesvirus 1 [10] = assay: Antiviral activity against Human herpesvirus 1 F1 assessed as decrease in labeled gB envelope glycoprotein at 100 uM after 2 hrs by electron microscopy; assay type: functional, organism-based
Method in brief: (§5)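 Purified HSV-1 F1 virions were treated with 100 μM EGCG for 2 h, fixed in glutaraldehyde/paraformaldehyde and LR White-embedded without osmium. Nickel-grid sections were blocked with BSA and goat serum, then labelled overnight with anti-gB or anti-gD monoclonal (1:15) and 15 nm colloidal gold. Labelled versus unlabelled particles were counted in 10 fields of 100 particles; mean ± SD.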

Human alphaherpesvirus 1 [11] = assay: Antiviral activity against Human herpesvirus 1 isolate P42 infected in African green monkey vero cells assessed as reduction in viral titer; assay type: functional, organism-based; conditions: Human alphaherpesvirus 1, isolate P42, Vero; method in brief: as §1
Human alphaherpesvirus 2 [12] = assay: Antiviral activity against Human herpesvirus 2 isolate P2 infected in African green monkey CV1 cells assessed as log reduction viral titer at 12.5 ug/ml; assay type: functional, CV-1
Method in brief: (§6)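 HSV-2 (clinical swab isolates or strain 333) was grown in CV-1 cells and used as clarified supernatant. Virus was exposed to graded EGCG for 1 h in RPMI 1640 with 1% FCS, pH 7.4. Tenfold dilutions were titrated on CV-1 cells, three wells each, 5 days at 37°C, scoring CPE. TCID50 was calculated by Reed-Muench. IC99 was read graphically as 99% titer drop from the zero-concentration titer. Mean of three experiments.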

Human alphaherpesvirus 1 [13] = assay: Antiviral activity against Human herpesvirus 1 F1 infected in African green monkey CV1 cells assessed as log reduction in viral titer at 100 uM; assay type: functional, CV-1
Human alphaherpesvirus 1 [14] = assay: Antiviral activity against Human herpesvirus 1 isolate P56 infected in African green monkey vero cells assessed as log reduction in viral titer at 100 uM within 10 mins; assay type: functional; method in brief: as §4
Human alphaherpesvirus 2 [15] = assay: Antiviral activity against Human herpesvirus 2 isolate P27 infected in African green monkey CV1 cells assessed as log reduction in viral titer at 100 uM within 10 mins; assay type: functional, CV-1
Method in brief: (§7)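 Time course: clarified CV-1 supernatant of HSV-2 (clinical isolates or strain 333) was exposed to 100 μM EGCG for increasing times. It was then titrated by tenfold dilution on CV-1 cells, three wells per dilution, for 5 days at 37°C with CPE read-out. Reed-Muench TCID50 was compared with the untreated titer. Mean of three separate experiments.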

Human alphaherpesvirus 1 [16] = assay: Antiviral activity against Human herpesvirus 1 isolate P15 infected in African green monkey vero cells assessed as log reduction in viral titer at 100 uM after 40 to 60 mins; assay type: functional; method in brief: as §4
Human alphaherpesvirus 2 [17] = assay: Antiviral activity against Human herpesvirus 2 isolate P11 infected in African green monkey CV1 cells assessed as log reduction in viral titer at 12.5 uM; assay type: functional, CV-1; method in brief: as §2
Human alphaherpesvirus 2 [18] = assay: Antiviral activity against Human herpesvirus 2 strain 333 infected in African green monkey CV1 cells assessed as log reduction viral titer at 12.5 ug/ml; assay type: functional, CV-1; method in brief: as §6
Human alphaherpesvirus 2 [19] = assay: Antiviral activity against Human herpesvirus 2 isolate P22 infected in African green monkey CV1 cells assessed as log reduction in viral titer at 100 uM within 10 mins; assay type: functional, CV-1; method in brief: as §7
Human alphaherpesvirus 2 [20] = assay: Antiviral activity against Human herpesvirus 2 strain 333 infected in African green monkey CV1 cells assessed as log reduction in viral titer at 100 uM; assay type: functional, CV-1
Method in brief: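 Lab strain HSV-2 333 was grown and titrated either in CV-1 cells or in Vero cells. Virus was incubated with 100 μM EGCG for 60 min, then titrated as tenfold dilutions for 5 days at 37°C with CPE scoring. Reed-Muench TCID50 of treated versus control virus gave the titer decrease. Mean of three experiments.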

Human alphaherpesvirus 1 [21] = assay: Antiviral activity against Human herpesvirus 1 isolate P32 infected in African green monkey vero cells assessed as reduction in viral titer at 100 uM; assay type: functional, organism-based; method in brief: as §1
Human alphaherpesvirus 1 [22] = assay: Antiviral activity against Human herpesvirus 1 isolate P15 infected in African green monkey vero cells assessed as reduction in viral titer at 100 uM; assay type: functional, organism-based; method in brief: as §1
Human alphaherpesvirus 2 [23] = assay: Antiviral activity against Human herpesvirus 2 isolate P12 infected in African green monkey CV1 cells assessed as log reduction in viral titer at 100 uM within 10 mins; assay type: functional, CV-1; method in brief: as §3
Human alphaherpesvirus 1 [24] = assay: Antiviral activity against Human herpesvirus 1 F1 assessed as decrease in labeled gD envelope glycoprotein at 100 uM after 2 hrs by electron microscopy; assay type: functional, organism-based; method in brief: as §5

With `O=C(O[C@@H]1Cc2c(O)cc(O)cc2O[C@@H]1c1cc(O)c(O)c(O)c1)c1cc(O)c(O)c(O)c1` [EPIGALOCATECHIN GALLATE] the FC (Human alphaherpesvirus 1 [1]) was 2, the FC (Human alphaherpesvirus 2 [2]) was “>=2” and the FC (Human alphaherpesvirus 1 [3]) was 2. It also gave an FC (Human alphaherpesvirus 2 [4]) of 2, an FC (Human alphaherpesvirus 1 [5]) of 3 and an FC (Human alphaherpesvirus 1 [6]) of 3. For the same compound, the FC (Human alphaherpesvirus 1 [7]) was 2, the FC (Human alphaherpesvirus 1 [8]) was 3 and the FC (Human alphaherpesvirus 2 [9]) was greater than 4. For the same compound, the Activity (Human alphaherpesvirus 1 [10]) was “Active”, the IC99 (Human alphaherpesvirus 1 [11]) was 49.1 µM and the FC (Human alphaherpesvirus 2 [12]) was 3.15. For the same compound, the FC (Human alphaherpesvirus 1 [13]) was 3.5, the FC (Human alphaherpesvirus 1 [14]) was 2 and the FC (Human alphaherpesvirus 2 [15]) was 2. The FC (Human alphaherpesvirus 1 [16]) was 3, the FC (Human alphaherpesvirus 2 [17]) was “>=2” and the FC (Human alphaherpesvirus 2 [18]) was 0.56. The FC (Human alphaherpesvirus 2 [19]) was 2, the FC (Human alphaherpesvirus 2 [20]) was 4 and the Activity (Human alphaherpesvirus 1 [21]) was “Active”. The Activity (Human alphaherpesvirus 1 [22]) was “Active”, the FC (Human alphaherpesvirus 2 [23]) was 2 and the Activity (Human alphaherpesvirus 1 [24]) was “Active”.
